In the RNAGym collection of RNA variant scans (doi:10.1126/science.aae0568):
This sample holds only a part of the variants without activity.

B1: tRNA (parent)
chain: GUUCCGUUGGCGUAAUGGUAACGCGUCUCCCUCCUAAGGAGAAGACUGCGGGUUCGAGUCCCGUACGGAACG

Variants of: B1
Test: yeast fitness relative to wild type (ratio to wild type); higher = fitter; tRNA-Arg(CCU), competitive growth, 37 C, YPD
Summary of the method: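 Variants of the tRNA-Arg(CCU) gene, chemically synthesised with a 3% per-site mutation rate at 69 sites, were placed at the native genomic locus in Saccharomyces cerevisiae. The pooled strains were competed in YPD at 37°C for 24 hours in six parallel replicates. Gene amplicons from the start population and from each end population were read by 100-nucleotide paired-end sequencing. Darwinian fitness relative to wild type came from changes in genotype frequencies; genotypes needed ≥ 100 starting reads, and estimates < 0.5 were set to 0.5.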

Row | Variant | yeast fitness
1 | C5G U13C C22G G23U C29G A45C G68C A69G | 0.531
2 | C34U C66G | 0.56
3 | U7C C11A C30G C66U A69U | ≤ 0.5
4 | C29A A37G G67C | 0.62
5 | C46U G51A | 1.02
6 | G12A A36G U47G G63A A65U | ≤ 0.5
7 | G10A C34G A69U | ≤ 0.5
8 | A14G A43G | 0.932
9 | U26A U59C C66U | 0.564
10 | A57G A70G | 0.889
11 | U2G G17A G23A G38C A40G | 0.694
12 | C29G C55U C62U | 0.567
13 | C4A A42U A69U | 0.625
14 | G41A C49U G51C C61U | ≤ 0.5
15 | C5U U13A C61U | 0.624
16 | C11A G44C G56A C66U | 0.552
17 | C4A | 0.998
18 | G9C U16C C30A G41C A45C C46G | ≤ 0.5
19 | A15U U28G C33U | ≤ 0.5
20 | U28C C30A G39A C66U | 0.594
21 | G23C C29G G67U A69C | ≤ 0.5
22 | G9A C11U C49A G67U | ≤ 0.5
23 | C5A C11G G51A | 0.538
24 | C29A C34U G51A G52C U64C | 0.663

Row | Variant | yeast fitness
25 | C29G A36C G41A G50A U53C | ≤ 0.5
26 | G12A C29G U35G C61U | ≤ 0.5
27 | A20C C24G C27A G44A U59G A65C | ≤ 0.5
28 | C46G C49A C61U | 0.597
29 | C5G A42G | 0.701
30 | C24G C55G C66U | ≤ 0.5
31 | U16A U47C A70G | 0.78
32 | C5U A21U U32A A40U | 0.634
33 | A15C G17A U54C C55G | ≤ 0.5
34 | C27G U47C A70U | 0.545
35 | U8A U26C G52C | ≤ 0.5
36 | A37G G52A C55G | 0.516
37 | C30G G52C A65C | ≤ 0.5
38 | C4G C5U A37U | ≤ 0.5
39 | A14C C22A C46A | 0.605
40 | A20U C60U A69U | 0.672
41 | G10C G12A U54A G68A | ≤ 0.5
42 | C11A G68U | 0.54
43 | U28C A36C U47A G58C G67U | ≤ 0.5
44 | C22G A42G C60A | ≤ 0.5
45 | C4G U7G C31U | 0.56
46 | G10A C29U A57C | ≤ 0.5
47 | U3G U54G A57C | ≤ 0.5
48 | C4A C5G A57U G68U | 0.575

Row | Variant | yeast fitness
49 | A20U A36G G38A A40U A42G | ≤ 0.5
50 | C24G C33G A36C A37C G41A A42C A65U | ≤ 0.5
51 | C4G G17A C29U C62U | ≤ 0.5
52 | G10A C60G | 0.531
53 | A21C C22G G38C C49U A57C | ≤ 0.5
54 | U28A C34U A40U A45U C60A | 0.706
55 | G10C G41A C62U | ≤ 0.5
56 | A57U A65C C66G | ≤ 0.5
57 | U3C U8A U19A U54G | ≤ 0.5
58 | C5U C30A U53A C62U | 0.659
59 | G9C A65C | 0.67
60 | C30A G39U | 0.772
61 | C11G C22G C66A A69U | 0.533
62 | G18A C31A G44A | 0.534
63 | G56A A57G | 0.905
64 | U2G G10C G56C A69U | ≤ 0.5
65 | A20C U28A C62U G67A | ≤ 0.5
66 | C31A U64G A69C | ≤ 0.5
67 | C11U G23C G41A C62A | ≤ 0.5
68 | C11G A14G C24G G67C | ≤ 0.5
69 | C4A C11U A45U C66U | ≤ 0.5
70 | U19A C31G G44C | ≤ 0.5
71 | U47G C49A A69U | 0.573
72 | C4A A20C A42U C66U | ≤ 0.5

Row | Variant | yeast fitness
73 | G9C G39C A45C | ≤ 0.5
74 | C11U G23A U35C | 0.573
75 | A36U A65U | 0.597
76 | C11G C30A G44C G52C U64G | ≤ 0.5
77 | G17A C22U | 0.737
78 | A14G A43G G52C U53C G63C | ≤ 0.5
79 | C30A A36U G38C G39A C66A | ≤ 0.5
80 | C24A A43C A69U | ≤ 0.5
81 | A14G A15G U35C | 0.572
82 | U13C U59C | 0.858
83 | A20G G56C G68C | 0.6
84 | A14G C22U A70C | ≤ 0.5
85 | U7A G23A A42G C62U | ≤ 0.5
86 | C33U G48A C60U U64G A65U | 0.606
87 | U7A G52C G56A | 0.554
88 | C62A C66U | 0.694
89 | C5U C33G | 0.777
90 | C34U C55U | 0.569
91 | C29G C34U C62U | ≤ 0.5
92 | U2C U53C C61G | ≤ 0.5
93 | C4A A45C G52A G67U | 0.577
94 | C4G A43C C55A A57C | ≤ 0.5
95 | A20C U26G | 0.572
96 | A20C C24U C31G A37U C60G | ≤ 0.5

Row | Variant | yeast fitness
97 | C11G A14G A15U G23C U53A C62U | ≤ 0.5
98 | U19C G25A G44C U47A | ≤ 0.5
99 | U3A C4A U8C C29G A37C A69C | ≤ 0.5
100 | U28A A36U C61A A69U | ≤ 0.5
101 | A37U U54A | ≤ 0.5
102 | C4U G12A C31A A42U | ≤ 0.5
103 | U8C C11U C22G C55G G63C | ≤ 0.5
104 | C24G C30G C62U G68C | ≤ 0.5
105 | U2C G48C | 1.11
106 | U7A A20G G23C C29G G51A G56U | ≤ 0.5
107 | C4U C5G G41A U59C | ≤ 0.5
108 | A14G C49G G56C | ≤ 0.5
109 | C27U C46A A57C | 0.726
110 | U28C A45U C55A C66A | ≤ 0.5
111 | C11G C24G C49U | ≤ 0.5
112 | U32G G41C C46U | 0.647
113 | C5G C30U U54A | 0.601
114 | C60U C62G A70G | 0.521
115 | A14U C24G A57C | ≤ 0.5
116 | G10C A15U C29G C46U G51C C66U | ≤ 0.5
117 | U32C G52A | 0.76
118 | C55U A69C | 0.762
119 | A40U A42G A57U | 0.576
120 | C27A A37U A70U | 0.548

Row | Variant | yeast fitness
121 | A57C A70G | 0.664
122 | U8C A21U | 0.802
123 | A21G A43U C49U U53C C61G | ≤ 0.5
124 | C27A G67U | 0.745
125 | C27A G67C | 0.786
126 | A14U A37C C46U C61G | ≤ 0.5
127 | C4U C22A A40C C55G A57C A69U | ≤ 0.5
128 | A43C U47A | 0.732
129 | G25A C66G | 0.962
130 | C24U A45C G63A | 0.601
131 | U7G U26C C49G | ≤ 0.5
132 | U19A C46U G67A | 0.957
133 | C5A C33G C34A A40C C55U A65C | ≤ 0.5
134 | C30G C34G U35A G68A | ≤ 0.5
135 | U26G G67C | 0.644
136 | C4U A15U C30A A40G C66U | 0.6
137 | U13C C27G G63C | 0.548
138 | C5A C62G C66A | ≤ 0.5
139 | U13G C22U A45U U59C | 0.54
140 | C49A C61U C62G | ≤ 0.5
141 | G6C A20G C22A C31G | ≤ 0.5
142 | U2A G9A U13A | 0.645
143 | G12C A45U A70U | 0.564
144 | U2C C31G C55U G63A | ≤ 0.5

Row | Variant | yeast fitness
145 | A21C G39A A65C | ≤ 0.5
146 | A43G G56A C66U G68U | 0.557
147 | C27G A36C C46U G51C | 0.54
148 | G17C U26C C46U A65C | ≤ 0.5
149 | U7C A42U A70U | 0.584
150 | C5U G6C G39A A45U C46G | 0.626
151 | C11U U35C C55A A69U | ≤ 0.5
152 | A20C C30A A65C | 0.583
153 | C5G A21C A45G A57G G68A | ≤ 0.5
154 | A20G G67A A69C | 0.563
155 | U2C C30U C31U | 0.698
156 | C4G G51U | 0.654
157 | G41A A65C | 0.67
158 | A43C C62G | 0.76
159 | U2A C33G | 0.714
160 | U7G G38A A40G C66A | ≤ 0.5
161 | C5U U35A A45C | 0.602
162 | G10C C22A C24G G51C C62U | ≤ 0.5
163 | U3G C33U A42G A57U C61A | ≤ 0.5
164 | G41C G48A | 0.981
165 | U3A C4U U8A G10A A21G U53A A65C A70G | ≤ 0.5
166 | G41C C66A | 0.621
167 | C5A A14U U53A | ≤ 0.5
